Residues, ends and D or L forms follow the SMILES beside them. *: point of attachment. Adamantane1carbonyl = O=C(C12CC3CC(CC(C3)C1)C2)*; OtBu = CC(C)(C)O*
Assays:
[1] = target: T1, Fibroblast growth factor 14/SCN8A (Homo sapiens) (UniProt Q9UQD0+Q92915); assay: Modulation of recombinant human Nav1.6 C-terminal tail (1763 to 1976 residues)-FGF14 (64 to 252 residues) protein-protein interaction expressed in HEK293 cells assessed as peak current density at 10 uM incubated for 30 mins by whole cell patch clamp electrophysiology assay (reference value: -19.3 +/- 1.3); format: cell-based
T1 sequence (Q9UQD0 whole entry, looked up, one chain of several, the tested form may be a part): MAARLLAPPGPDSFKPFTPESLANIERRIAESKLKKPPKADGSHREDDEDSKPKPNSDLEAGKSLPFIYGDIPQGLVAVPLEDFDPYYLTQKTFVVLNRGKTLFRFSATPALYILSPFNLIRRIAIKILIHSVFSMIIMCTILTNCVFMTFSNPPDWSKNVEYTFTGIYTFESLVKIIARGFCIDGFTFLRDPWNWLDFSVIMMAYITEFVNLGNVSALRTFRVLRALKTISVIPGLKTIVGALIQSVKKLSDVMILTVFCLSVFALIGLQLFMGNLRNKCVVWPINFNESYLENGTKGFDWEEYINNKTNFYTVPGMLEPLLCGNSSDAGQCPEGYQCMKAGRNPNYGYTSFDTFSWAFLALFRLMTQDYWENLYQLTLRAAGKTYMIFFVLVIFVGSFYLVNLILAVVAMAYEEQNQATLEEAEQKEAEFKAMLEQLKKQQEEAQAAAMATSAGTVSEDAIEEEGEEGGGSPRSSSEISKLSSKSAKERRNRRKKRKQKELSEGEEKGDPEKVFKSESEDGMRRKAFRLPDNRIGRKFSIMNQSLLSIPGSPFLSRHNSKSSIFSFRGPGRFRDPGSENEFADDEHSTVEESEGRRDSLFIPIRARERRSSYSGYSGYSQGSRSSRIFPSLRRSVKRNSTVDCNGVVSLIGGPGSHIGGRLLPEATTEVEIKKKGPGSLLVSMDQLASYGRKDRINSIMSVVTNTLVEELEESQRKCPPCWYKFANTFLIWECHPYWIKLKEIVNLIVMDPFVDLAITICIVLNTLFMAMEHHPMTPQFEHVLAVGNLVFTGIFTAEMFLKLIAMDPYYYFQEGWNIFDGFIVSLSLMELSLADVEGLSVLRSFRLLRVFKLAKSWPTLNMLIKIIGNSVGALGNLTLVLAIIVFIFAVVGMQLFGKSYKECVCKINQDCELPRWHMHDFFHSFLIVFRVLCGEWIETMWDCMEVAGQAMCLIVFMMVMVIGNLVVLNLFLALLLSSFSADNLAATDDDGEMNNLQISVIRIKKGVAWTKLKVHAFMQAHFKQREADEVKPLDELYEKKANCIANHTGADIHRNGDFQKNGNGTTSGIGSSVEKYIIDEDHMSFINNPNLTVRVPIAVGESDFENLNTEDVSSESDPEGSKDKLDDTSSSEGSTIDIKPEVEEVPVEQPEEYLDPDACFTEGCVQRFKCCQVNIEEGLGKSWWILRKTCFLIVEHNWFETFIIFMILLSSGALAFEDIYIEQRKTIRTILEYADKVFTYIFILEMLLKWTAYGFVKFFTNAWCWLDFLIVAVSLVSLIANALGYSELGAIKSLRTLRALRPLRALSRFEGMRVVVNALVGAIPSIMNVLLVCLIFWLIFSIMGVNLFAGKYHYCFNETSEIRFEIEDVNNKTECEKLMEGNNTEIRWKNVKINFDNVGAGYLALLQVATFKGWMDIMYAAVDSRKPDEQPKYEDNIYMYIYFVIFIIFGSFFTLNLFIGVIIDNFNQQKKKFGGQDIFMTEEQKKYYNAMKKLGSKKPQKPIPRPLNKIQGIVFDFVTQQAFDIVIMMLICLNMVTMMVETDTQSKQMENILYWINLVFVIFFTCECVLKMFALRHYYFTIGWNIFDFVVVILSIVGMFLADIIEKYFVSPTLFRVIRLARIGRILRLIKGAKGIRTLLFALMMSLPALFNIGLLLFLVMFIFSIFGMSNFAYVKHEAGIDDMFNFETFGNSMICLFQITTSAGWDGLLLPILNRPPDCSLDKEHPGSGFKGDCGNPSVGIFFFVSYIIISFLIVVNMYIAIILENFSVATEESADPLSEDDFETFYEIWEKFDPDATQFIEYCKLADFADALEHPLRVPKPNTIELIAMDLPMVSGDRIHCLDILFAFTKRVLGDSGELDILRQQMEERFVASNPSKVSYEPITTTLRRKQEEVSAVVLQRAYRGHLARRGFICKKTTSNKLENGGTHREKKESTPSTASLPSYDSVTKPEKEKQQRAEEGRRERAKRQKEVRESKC
In short: (§1)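 HEK-Nav1.6 cells transiently transfected with FGF14 using Lipofectamine 2000, then exposed at least 30 min to 10 μM compound or 0.1% DMSO in the pH 7.3 HEPES extracellular solution. Whole-cell patch clamp with Cs-methanesulfonate internal solution, 70–80% capacitance and series-resistance compensation. Test steps from −100 to +60 mV. Student's t-test used.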

HEK293 [2] = assay: Modulation of recombinant human FGF141b (1 to 252 residues)-recombinant human Nav1.6 C-terminal tail (1763 to 1976 residues) protein-protein interaction expressed in HEK293 cells assessed as relative luminescence value at 50 uM measured at 2 mins interval for 20 mins by split-luciferase complementation assay relative to control; format: cell-based; conditions: filed as modulator, time min 2-20
In short: (§2)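 Double-stable HEK293 line expressing CLuc-FGF14 and CD4-Nav1.6-C-tail-NLuc, kept on G418 and puromycin. Cells seeded for 24 h, then given compound for 1 h in serum-free, phenol red-free DMEM/F12 with a final 0.5% DMSO: 50 μM for screening, 0.25–100 μM over eight concentrations for dose-response; n = 4. D-luciferin added and read every 2 min for 20 min at 37 °C. Peak luminescence expressed as percent of per-plate DMSO mean (n = 32). IC50 from four-parameter nonlinear fit. At least 3 experiments.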

[3] = target: T1, Fibroblast growth factor 14/SCN8A (Homo sapiens); assay: Modulation of recombinant human Nav1.6 C-terminal tail (1763 to 1976 residues) -FGF14 (64 to 252 residues) protein-protein interaction expressed in HEK293 cells assessed as long-term inactivation at depolarization cycle 4 at 10 uM incubated for 30 mins by cell patch clamp electrophysiology assay (reference value: 0.98 +/- 0.06); format: cell-based; conditions: filed as modulator
[4] = Modulation of recombinant human FGF141b (1 to 252 residues)-recombinant human Nav1.6 C-terminal tail (1763 to 1976 residues) protein-protein interaction expressed in HEK293 cells measured at 2 mins interval for 20 mins by split-luciferase complementation assay; format: cell-based; in short: as §2
HEK293 [5] = assay: Cytotoxicity against HEK293 cells assessed as reduction in cell viability measured after 18 hrs by celltiter-blue assay; conditions: human, hek293, 18 h
[6] = target: T2, Fibroblast growth factor 14 (Homo sapiens, UniProt Q92915); assay: Binding affinity to human recombinant FGF14 expressed in Escherichia coli BL21 assessed as dissociation constant by SPR analysis
T2 sequence (Q92915 whole entry): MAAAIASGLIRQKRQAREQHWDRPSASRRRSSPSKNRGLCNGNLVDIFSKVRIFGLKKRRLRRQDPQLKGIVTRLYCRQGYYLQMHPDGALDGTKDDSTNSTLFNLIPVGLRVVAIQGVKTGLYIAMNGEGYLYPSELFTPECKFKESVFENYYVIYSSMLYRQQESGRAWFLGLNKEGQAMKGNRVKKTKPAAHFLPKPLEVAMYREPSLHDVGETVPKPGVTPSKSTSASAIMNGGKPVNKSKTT
In short: (§3)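 Biacore T100 runs with FGF14 (17,896 RU) or Nav1.6 C-tail (6,800 RU) amine-coupled on CM5 at pH 5.5. Compounds at 0.195–200 μM in PBS, 0.005% Tween-20, 2% DMSO; 50 μL/min at 25 °C. 120 s association, 150 s dissociation, DMSO calibration, blank subtraction. Rates from a Langmuir 1:1 fit; KD averages the kinetic and steady-state values. At least duplicate experiments.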

[7] = target: T3, Sodium channel protein type 8 subunit alpha (Homo sapiens, UniProt Q9UQD0); assay: Binding affinity to human recombinant Nav1.6 C-terminal domain expressed in Escherichia coli BL21 assessed as association rate constant by SPR analysis; conditions: filed as modulator; in short: as §3
Target sequence in this assay (Q9UQD0 whole entry, looked up, the tested form may be a part): as the sequence (Q9UQD0 whole entry, looked up, one chain of several, the tested form may be a part) above

[8] = target: T3, Sodium channel protein type 8 subunit alpha; assay: Binding affinity to human recombinant Nav1.6 C-terminal domain expressed in Escherichia coli BL21 assessed as dissociation rate constant by SPR analysis; conditions: filed as modulator; in short: as §3
Target sequence in this assay (Q9UQD0 whole entry, looked up, the tested form may be a part): as the sequence (Q9UQD0 whole entry, looked up, one chain of several, the tested form may be a part) above

[9] = target: T3, Sodium channel protein type 8 subunit alpha; assay: Modulation of recombinant human Nav1.6 C-terminal tail (1763 to 1976 residues) expressed in HEK293 cells assessed as change in time constant of fast inactivation at 10 uM incubated for 30 mins by whole cell patch clamp electrophysiology assay (reference value: 1.22 +/- 0.07 ms); format: cell-based; conditions: filed as modulator
In short: (§4)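 Stable HEK-Nav1.6 cells without FGF14, incubated at least 30 min in extracellular solution (mM: 140 NaCl, 3 KCl, 1 MgCl2, 1 CaCl2, 10 HEPES, 10 glucose, pH 7.3) with compound (10 or 30 μM) or 0.1% DMSO. Whole-cell recording with Cs-methanesulfonate/EGTA/NaCl/HEPES pipette solution, 70–80% compensation. Steps −100 to +60 mV; tau measured at −10 mV. Student's t-test.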
Target sequence in this assay (Q9UQD0 whole entry, looked up, the tested form may be a part): as the sequence (Q9UQD0 whole entry, looked up, one chain of several, the tested form may be a part) above

[10] = target: T3, Sodium channel protein type 8 subunit alpha; assay: Modulation of recombinant human Nav1.6 C-terminal tail (1763 to 1976 residues) expressed in HEK293 cells assessed as half activation voltage at 10 uM incubated for 30 mins by whole cell patch clamp electrophysiology assay (reference value: -25.4 +/- 1 mV); format: cell-based; in short: as §4
Target sequence in this assay (Q9UQD0 whole entry, looked up, the tested form may be a part): as the sequence (Q9UQD0 whole entry, looked up, one chain of several, the tested form may be a part) above

[11] = target: T3, Sodium channel protein type 8 subunit alpha; assay: Binding affinity to human recombinant Nav1.6 C-terminal domain expressed in Escherichia coli BL21 assessed as dissociation constant by SPR analysis; in short: as §3
Target sequence in this assay (Q9UQD0 whole entry, the tested form may be a part): as the sequence (Q9UQD0 whole entry, looked up, one chain of several, the tested form may be a part) above

[12] = target: T3, Sodium channel protein type 8 subunit alpha; assay: Binding affinity to human recombinant Nav1.6 C-terminal domain expressed in Escherichia coli BL21 assessed as assessed as induction of protein denaturation by measuring change in melting temperature at 10 uM by fluorescent dye based thermal shift assay; conditions: filed as modulator, dose 50.0 µM
Target sequence in this assay (Q9UQD0 whole entry, looked up, the tested form may be a part): as the sequence (Q9UQD0 whole entry, looked up, one chain of several, the tested form may be a part) above

[13] = target: T1, Fibroblast growth factor 14/SCN8A (Homo sapiens); assay: Modulation of recombinant human Nav1.6 C-terminal tail (1763 to 1976 residues)-FGF14 (64 to 252 residues) protein-protein interaction expressed in HEK293 cells assessed as change in time constant of inactivation at 10 uM incubated for 30 mins by cell patch clamp electrophysiology assay (reference value: 1.58 +/- 0.18 ms); format: cell-based; conditions: filed as modulator; in short: as §1
[14] = target: T3, Sodium channel protein type 8 subunit alpha; assay: Modulation of recombinant human Nav1.6 C-terminal tail (1763 to 1976 residues) expressed in HEK293 cells assessed as long-term inactivation at depolarization cycle 2 at 10 uM incubated for 30 mins by whole cell patch clamp electrophysiology assay (reference value: 0.84 +/- 0.03); format: cell-based; conditions: filed as modulator
Target sequence in this assay (Q9UQD0 whole entry, looked up, the tested form may be a part): as the sequence (Q9UQD0 whole entry, looked up, one chain of several, the tested form may be a part) above

## COC(=O)[C@@H](NC(=O)[C@H](CCC(=O)OC(C)(C)C)NC(=O)[C@H](CC(C)C)NC(=O)[C@@H]1CCCN1C(=O)C12CC3CC(CC(C3)C1)C2)C(C)C (Adamantane1carbonyl-PLE(OtBu)V-OMe)
[1]
  Activity: -38.8 pA/pF
HEK293 [2]
  Activity: 4.7%
[3]
  Activity: 0.75
[4]
  IC50: 20.4 µM
HEK293 [5]
  Activity: Non-Toxic
[6]
  Kd: 4.05 µM
[7]
  K: 6.23 10^4/M/s
[8]
  K: 3.57 10^-3/s
[9]
  K: 1.45 ms
[10]
  Activity: -16.9 mV
[11]
  Kd: 16.4 µM
[12]
  ΔTm: -4.64 °C
[13]
  K: 1 ms
[14]
  Activity: 0.87

Reference: ChEMBL document CHEMBL4699573, “Design, Synthesis, and Pharmacological Evaluation of Analogues Derived from the PLEV Tetrapeptide as Protein-Protein Interaction Modulators of Voltage-Gated Sodium Channel 1.6” (J Med Chem, 2020)
